Source: ChEMBL document CHEMBL1153046, “Synthesis and antitumor activity of substituted triazolo[4,3-a]pyrimidin-6-sulfonamide with an incorporated thiazolidinone moiety” (2009)

Assays:
Format in all cases: functional
MCF7 = assay: Antiproliferative activity against human MCF7 cells assessed as cell growth at 100 uM after 48 hrs by alamar blue assay; conditions: MCF7, 48 h, read-out: Activity
How it was run: (§1)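 NCI three-cell-line primary screen. Cells are seeded and preincubated in microtiter plates. Compound is added at a single 10^-4 M concentration and cultures are incubated 48 h. The end-point is read with alamar blue. Results are given as percent growth relative to untreated control cells.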

NCI-H460 = assay: Antiproliferative activity against human NCI-H460 cells assessed as cell growth at 100 uM after 48 hrs by alamar blue assay; conditions: NCI-H460, 48 h, read-out: Activity; how it was run: as §1
SF-268 = assay: Antiproliferative activity against human SF268 cells assessed as cell growth at 100 uM after 48 hrs by alamar blue assay; conditions: SF-268, 48 h, read-out: Activity; how it was run: as §1

Compound	growth at 100 µM (MCF7) [%]	growth at 100 µM (NCI-H460) [%]	growth at 100 µM (SF-268) [%]
COc1ccc(/C=N/c2nc3[nH]nc(C)n3c(=O)c2S(=O)(=O)NN2C(=O)C(CN3CCOCC3)SC2c2ccc(Cl)cc2)cc1 (stereo not drawn)	94	68	95
COc1ccc(/C=N/c2nc3[nH]nc(C)n3c(=O)c2S(=O)(=O)NN2C(=O)C(CN3CCOCC3)SC2c2ccc(C)cc2)cc1 (stereo not drawn)	67	63	82
COc1ccc(/C=N/c2nc3[nH]nc(C)n3c(=O)c2S(=O)(=O)NN2C(=O)C(CN3CCN(C)CC3)SC2c2ccc(C)cc2)cc1 (stereo not drawn)	55	109	102
COc1ccc(/C=N/c2nc3[nH]nc(C)n3c(=O)c2S(=O)(=O)Nc2ccc(Cl)cc2)cc1	87	102	87
COc1ccc(/C=N/c2nc3[nH]nc(C)n3c(=O)c2S(=O)(=O)NN2C(=O)C(CN3CCN(C)CC3)SC2c2ccc(Cl)cc2)cc1 (stereo not drawn)	102	86	106
COc1ccc(/C=N/c2nc3[nH]nc(C)n3c(=O)c2S(=O)(=O)Nc2ccc(C)cc2)cc1	83	89	85
COc1ccc(/C=N/c2nc3[nH]nc(C)n3c(=O)c2S(=O)(=O)NN2C(=O)CSC2c2ccc(Cl)cc2)cc1 (stereo not drawn)	90	88	84
COc1ccc(/C=N/c2nc3[nH]nc(C)n3c(=O)c2S(=O)(=O)NN2C(=O)CSC2c2cccs2)cc1 (stereo not drawn)	89	106	98
COc1ccc(/C=N/c2nc3[nH]nc(C)n3c(=O)c2S(=O)(=O)N/N=C/c2ccc(C)cc2)cc1	87	83	93
COc1ccc(/C=N/NS(=O)(=O)c2c(/N=C/c3ccc(OC)cc3)nc3[nH]nc(C)n3c2=O)cc1	83	55	85
COc1ccc(/C=N/c2nc3[nH]nc(C)n3c(=O)c2S(=O)(=O)NN2C(=O)CSC2c2ccc(OC)cc2)cc1 (stereo not drawn)	91	118	94
COc1ccc(/C=N/c2nc3[nH]nc(C)n3c(=O)c2S(=O)(=O)N/N=C/c2cccs2)cc1	66	13	62
COc1ccc(/C=N/c2nc3[nH]nc(C)n3c(=O)c2S(=O)(=O)Nc2ccc(OC)cc2)cc1	86	82	91
COc1ccc(/C=N/c2nc3[nH]nc(C)n3c(=O)c2S(=O)(=O)N/N=C/c2ccc(Cl)cc2)cc1	93	73	101
COc1ccc(/C=N/c2nc3[nH]nc(C)n3c(=O)c2S(=O)(=O)NN)cc1	43	45	55
COc1ccc(/C=N/c2nc3[nH]nc(C)n3c(=O)c2S(=O)(=O)NN2C(=O)CSC2c2ccc(C)cc2)cc1 (stereo not drawn)	72	67	63
